Measured values taken from ChEMBL document CHEMBL1158112, “A nitrogen-containing 3-alkyl-1,4-benzoquinone and a gomphilactone derivative from Embelia ribes” (J Nat Prod, 2006).
The source made the active and inactive calls. No cut-off for these calls is given here.

Tests used:
[1] = biological target: Prothrombin (Homo sapiens) (UniProt P00734); assay: Inhibition of thrombin at 50 uM
A549 = assay: Cytotoxicity against human A549 cells after 96 hrs by MTT assay; format: functional, cell-based; details: A549, 96 h
Summary of the method: (§1)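 Cells grown in RPMI1640 with 10% FBS, 100 units/mL penicillin and 100 µg/mL streptomycin, at 37 °C in humidified 5% CO2. Seeded at 1200 cells/well; compounds added after 24 h at five concentrations (final DMSO 0.1%), triplicate wells.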

A2780 = assay: Cytotoxicity against human A2780 cells after 96 hrs by MTT assay; format: functional, cell-based; details: A2780, 96 h; summary of the method: as §1
Bel-7402 = assay: Cytotoxicity against human Bel-7402 cells after 96 hrs by MTT assay; format: functional, cell-based; details: Bel-7402, 96 h; summary of the method: as §1
BGC-823 = assay: Cytotoxicity against human BGC-823 cells after 96 hrs by MTT assay; format: functional, cell-based; details: BGC-823, 96 h; summary of the method: as §1
HCT-8 = assay: Cytotoxicity against human HCT8 cells after 96 hrs by MTT assay; format: functional, cell-based; details: HCT-8, 96 h; summary of the method: as §1
[2] = biological target: T1, Tyrosine-protein phosphatase non-receptor type 1 (Homo sapiens) (UniProt P18031); assay: Inhibition of PTP1B at 50 uM
T1 sequence (whole entry): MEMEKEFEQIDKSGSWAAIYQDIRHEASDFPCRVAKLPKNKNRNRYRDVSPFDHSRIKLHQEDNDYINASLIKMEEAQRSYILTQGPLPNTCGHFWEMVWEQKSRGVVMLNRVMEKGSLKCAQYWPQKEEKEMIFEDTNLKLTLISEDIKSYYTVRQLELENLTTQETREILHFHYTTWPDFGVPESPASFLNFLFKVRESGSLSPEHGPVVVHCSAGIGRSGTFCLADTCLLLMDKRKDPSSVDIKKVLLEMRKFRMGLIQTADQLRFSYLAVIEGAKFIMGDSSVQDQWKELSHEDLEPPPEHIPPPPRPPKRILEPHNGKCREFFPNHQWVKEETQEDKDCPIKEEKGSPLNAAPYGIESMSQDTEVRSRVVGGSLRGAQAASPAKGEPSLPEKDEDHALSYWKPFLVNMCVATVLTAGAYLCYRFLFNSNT

Row | Structure (SMILES) | Activity [1] | IC50 (A549) | IC50 (A2780) | IC50 (Bel-7402) | IC50 (BGC-823) | IC50 (HCT-8) | Activity [2]
1 | CCCCC/C=C\C/C=C\CCCCCCCc1cc(O)cc(O)c1 | inactive | 1420 nM | 1570 nM | 1910 nM | 1790 nM | 1540 nM | inactive
2 | CCCCCCCCCCCCCCCc1cc(O)cc(O)c1 [CARDOL] | inactive | 1430 nM | 1310 nM | 1930 nM | 1740 nM | 1480 nM | inactive
3 | CC[C@@]1(O)C(=O)OCc2c1cc1n(c2=O)Cc2cc3c(CN(C)C)c(O)ccc3nc2-1 [TOPOTECAN] |  | 3500 nM | 1200 nM | 1400 nM | 3800 nM | 1200 nM | 
4 | COc1cc([C@H]2c3c(cc(OC)c(O)c3OC)C[C@@H](CO)[C@@H]2CO[C@@H]2O[C@H](CO)[C@@H](O)[C@H](O)[C@H]2O)cc(OC)c1O | inactive | > 10 µg/mL | > 10 µg/mL | > 10 µg/mL | > 10 µg/mL | > 10 µg/mL | inactive
5 | CCCCCc1cc(O)cc(OC)c1 | inactive | > 10 µg/mL | > 10 µg/mL | > 10 µg/mL | > 10 µg/mL | > 10 µg/mL | inactive
6 | CCCCCCCC/C=C\CCCCCCCc1cc(O)cc(O)c1 | inactive | 460 nM | 1060 nM | 1070 nM | 1430 nM | 780 nM | inactive
7 | CCCCCCCCCCCCCC1=C(O)/C(=C2\C(=O)Oc3c2cc(O)c(O)c3CCCCCCCCCCCCC)OC1=O | inactive | > 10 µg/mL | > 10 µg/mL | > 10 µg/mL | > 10 µg/mL | > 10 µg/mL | inactive
8 | COc1cc(O[C@@H]2O[C@H](CO)[C@@H](O)[C@H](O)[C@H]2O)cc(OC)c1O [KOABURASIDE] | inactive | > 10 µg/mL | > 10 µg/mL | > 10 µg/mL | > 10 µg/mL | > 10 µg/mL | inactive
9 | CCCCCCCCCCCCCC1=C(O)C(=O)C=C(O)C1=O [Rapanone] | inactive | 1580 nM | 1820 nM | 1460 nM | 1890 nM | 1520 nM | inactive
10 | Oc1cc(O)c2c(c1)O[C@H](c1ccc(O)c(O)c1)[C@@H](O)C2 [CIANIDANOL] | inactive | > 10 µg/mL | > 10 µg/mL | > 10 µg/mL | > 10 µg/mL | > 10 µg/mL | inactive
11 | COc1cc(O)cc(OC)c1O[C@@H]1O[C@H](CO)[C@@H](O)[C@H](O)[C@H]1O [LEONURISIDE] | inactive | > 10 µg/mL | > 10 µg/mL | > 10 µg/mL | > 10 µg/mL | > 10 µg/mL | inactive
12 | CC[C@H](CC[C@@H](C)[C@H]1CC[C@H]2[C@@H]3CC=C4C[C@@H](O[C@@H]5O[C@H](CO)[C@@H](O)[C@H](O)[C@H]5O)CC[C@]4(C)[C@H]3CC[C@]12C)C(C)C [SITOGLUSIDE] | inactive | > 10 µg/mL | > 10 µg/mL | > 10 µg/mL | > 10 µg/mL | > 10 µg/mL | inactive
13 | CC[C@H](CC[C@@H](C)[C@H]1CC[C@H]2[C@@H]3CC=C4C[C@@H](O)CC[C@]4(C)[C@H]3CC[C@]12C)C(C)C [BETA-SITOSTEROL] | inactive | > 10 µg/mL | > 10 µg/mL | > 10 µg/mL | > 10 µg/mL | > 10 µg/mL | inactive
14 | CCCCCCCCCCCCCC1=C(O)C(=O)C=C(NCCCC(=O)O)C1=O | inactive | > 10 µg/mL | > 10 µg/mL | > 10 µg/mL | > 10 µg/mL | > 10 µg/mL | inactive
